Source: ChEMBL document CHEMBL4354866, “TREK Channel Family Activator with a Well-Defined Structure-Activation Relationship for Pain and Neurogenic Inflammation” (J Med Chem, 2020)
Activity calls are given as the source filed them. The rule behind the calls is not given here.

Legend:
Format in all cases: cell-based
[1] = target: T1, Potassium channel subfamily K member 4 (Homo sapiens, UniProt Q9NYG8); assay: Activation of recombinant human TRAAK expressed in HEK293T cells assessed as increase in K+ current amplitude by whole cell voltage clamp electrophysiological analysis
T1 sequence (Q9NYG8 whole entry): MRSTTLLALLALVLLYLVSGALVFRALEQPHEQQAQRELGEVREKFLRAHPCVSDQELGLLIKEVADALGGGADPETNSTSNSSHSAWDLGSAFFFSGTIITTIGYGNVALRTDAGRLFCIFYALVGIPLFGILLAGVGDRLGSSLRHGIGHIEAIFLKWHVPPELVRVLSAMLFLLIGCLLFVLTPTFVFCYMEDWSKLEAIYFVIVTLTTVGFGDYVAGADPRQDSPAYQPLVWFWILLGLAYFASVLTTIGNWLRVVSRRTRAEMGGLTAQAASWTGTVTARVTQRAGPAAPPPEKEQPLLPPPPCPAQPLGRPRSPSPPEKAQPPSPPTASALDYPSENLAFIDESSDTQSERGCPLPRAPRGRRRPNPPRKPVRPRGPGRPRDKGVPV
How it was run: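 Transiently transfected HEK-293T cells, whole-cell voltage clamp. Held at -60 mV, 500-ms ramp -120 to +60 mV. Pipette (mM) 140 KCl, 5 EGTA, 10 HEPES, pH 7.4; external 145 NaCl, 4 KCl, pH 7.3. Compound diluted from 10 mM DMSO stock and applied extracellularly. Current increase over control fitted to concentration–response curves for EC50.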

[2] = target: Potassium channel subfamily K member 2 (Homo sapiens, UniProt O95069, G275C); assay: Activation of recombinant human TREK1 G275C mutant expressed in HEK293T cells assessed as increase in K+ current amplitude in presence of MTSET by whole cell voltage clamp electrophysiological analysis
Potassium channel subfamily K member 2, sequence (O95069 whole entry G275C): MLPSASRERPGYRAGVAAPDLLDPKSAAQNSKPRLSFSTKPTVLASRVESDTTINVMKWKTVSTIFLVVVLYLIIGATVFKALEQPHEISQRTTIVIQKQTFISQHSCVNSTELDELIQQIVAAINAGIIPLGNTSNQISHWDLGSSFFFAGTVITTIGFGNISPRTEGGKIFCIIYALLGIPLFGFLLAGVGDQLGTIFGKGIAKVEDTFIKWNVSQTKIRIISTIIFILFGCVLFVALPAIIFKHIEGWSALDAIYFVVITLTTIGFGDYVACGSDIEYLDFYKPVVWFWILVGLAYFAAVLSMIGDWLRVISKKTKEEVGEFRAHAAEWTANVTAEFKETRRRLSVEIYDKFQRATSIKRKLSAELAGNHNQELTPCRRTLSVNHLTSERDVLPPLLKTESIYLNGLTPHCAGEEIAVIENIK
How it was run: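 Human TREK-1 G275C expressed in HEK-293T, whole-cell ramp recordings. Tested with or without MTSET, 1 mM final, diluted from 0.5 M DMSO stock within 120 s of application. Concentration–response curves for EC50, n = 5–19; 10 μM single-point comparison by one-way ANOVA with Tukey test.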

[3] = target: T2, Potassium channel subfamily K member 2 (Homo sapiens) (UniProt O95069); assay: Activation of recombinant human TREK1 expressed in HEK293T cells assessed as change in single channel conductance by inside-out patch electrophysiological analysis
T2 sequence (whole entry): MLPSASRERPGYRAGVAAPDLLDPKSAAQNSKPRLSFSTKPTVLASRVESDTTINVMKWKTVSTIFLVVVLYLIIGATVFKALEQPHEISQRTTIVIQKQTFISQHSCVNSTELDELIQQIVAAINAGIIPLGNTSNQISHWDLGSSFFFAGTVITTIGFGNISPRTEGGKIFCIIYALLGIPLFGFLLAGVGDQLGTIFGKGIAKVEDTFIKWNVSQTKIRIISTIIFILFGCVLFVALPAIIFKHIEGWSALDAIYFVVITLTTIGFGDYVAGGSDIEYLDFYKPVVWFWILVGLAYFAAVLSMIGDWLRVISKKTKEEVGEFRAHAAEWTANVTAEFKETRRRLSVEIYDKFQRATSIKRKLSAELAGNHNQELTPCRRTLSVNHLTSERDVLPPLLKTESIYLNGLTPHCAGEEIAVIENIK
How it was run: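 Inside-out patches from HEK-293T cells expressing human TREK-1 (pEGFP-N1), 10 μM compound. Conductance taken as first open-state amplitude over voltage at -60 or +60 mV.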

[4] = target: T2, Potassium channel subfamily K member 2 (Homo sapiens); assay: Activation of recombinant human TREK1 expressed in HEK293T cells assessed as increase in K+ current amplitude measured after compound washout by whole cell voltage clamp electrophysiological analysis
How it was run: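 HEK-293T cells expressing human TREK-1, whole-cell clamp. Current recorded during extracellular compound application and again after washout.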

[5] = target: T3, Potassium channel subfamily K member 13 (Homo sapiens) (UniProt Q9HB14); assay: Activation of recombinant human THIK1 expressed in HEK293T cells assessed as increase in K+ current amplitude at 10 uM by whole cell voltage clamp electrophysiological analysis
T3 sequence (whole entry): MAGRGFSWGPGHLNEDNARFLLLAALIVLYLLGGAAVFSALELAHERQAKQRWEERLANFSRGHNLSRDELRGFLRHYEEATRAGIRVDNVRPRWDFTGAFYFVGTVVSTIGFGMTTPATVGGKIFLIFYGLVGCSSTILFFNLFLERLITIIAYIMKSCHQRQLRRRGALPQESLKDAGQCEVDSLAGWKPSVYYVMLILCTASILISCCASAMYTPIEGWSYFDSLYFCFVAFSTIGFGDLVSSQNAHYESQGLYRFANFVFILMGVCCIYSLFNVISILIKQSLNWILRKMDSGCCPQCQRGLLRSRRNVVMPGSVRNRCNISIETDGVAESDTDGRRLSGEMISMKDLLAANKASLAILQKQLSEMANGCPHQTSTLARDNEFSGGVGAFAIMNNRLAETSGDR
How it was run: (§1)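 HEK-293T cells transiently transfected with the human K2P channel. Whole-cell clamp at -60 mV, 500-ms ramp -120 to +60 mV. Pipette 140 KCl (pH 7.4), external 145 NaCl/4 KCl (pH 7.3). Compound 10 μM, diluted from 10 mM DMSO stock into external solution.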

[6] = target: T4, Potassium channel subfamily K member 18 (Homo sapiens) (UniProt Q7Z418); assay: Activation of recombinant human TRESK expressed in HEK293T cells assessed as increase in K+ current amplitude at 10 uM by whole cell voltage clamp electrophysiological analysis; how it was run: as §1
T4 sequence (whole entry): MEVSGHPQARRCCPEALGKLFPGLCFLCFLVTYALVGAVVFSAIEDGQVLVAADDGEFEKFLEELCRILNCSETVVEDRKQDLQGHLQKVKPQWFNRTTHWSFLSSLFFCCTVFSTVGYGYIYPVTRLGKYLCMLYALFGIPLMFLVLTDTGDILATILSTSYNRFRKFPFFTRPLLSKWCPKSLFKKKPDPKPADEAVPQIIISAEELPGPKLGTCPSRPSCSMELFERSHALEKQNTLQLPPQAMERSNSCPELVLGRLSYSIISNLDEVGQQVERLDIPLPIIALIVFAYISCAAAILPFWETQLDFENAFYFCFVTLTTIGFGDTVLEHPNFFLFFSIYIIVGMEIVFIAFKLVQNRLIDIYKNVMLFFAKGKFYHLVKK

EC50 [1]: 15.3 µM
EC50 [2]: 18.4 µM
Activity [3]: inactive
Activity [4]: inactive
Activity [5]: Active
Activity [6]: Active
Structure (SMILES): Cc1ccc2nc(-c3ccc(NC(=O)[C@@H]4CC[C@H](C(=O)O)C4)cc3)sc2c1
